Converted amounts (≈) assume the structure as drawn.
Legend:
Format in all cases: functional
[1] = system: Escherichia coli; test: Siderophore activity determined using growth promoting assay in ATCC 25922 strain of Escherichia coli under iron limited conditions
Summary of the method: (§1)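 Growth promotion under iron limitation. Overnight Nutrient Agar cultures suspended in medium VA to 1 McFarland, then 1.5 mL mixed into 99 mL Al2O3-treated Hall-Ratledge agar (pH 6.8) with trace elements and EDDHA. 5 µL of 2 mM compound applied on 6 mm paper disks. Growth zone around disks measured after 18-20 h at 37 °C.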

[2] = system: Pseudomonas aeruginosa; test: Siderophore activity determined using growth promoting assay in ATCC 27853 strain of Pseudomonas aeruginosa under iron limited conditions; summary of the method: as §1
[3] = system: Pseudomonas aeruginosa; test: Siderophore activity determined using growth promoting assay in K799/WT strain of Pseudomonas aeruginosa under iron limited conditions; summary of the method: as §1
[4] = system: Pseudomonas aeruginosa; test: (§2) Siderophore activity determined using growth promoting assay in NCTC-10662 strain of Pseudomonas aeruginosa under iron limited conditions; parameters: unit not given beside the values; summary of the method: as §1
[5] = system: Pseudomonas aeruginosa; test: Siderophore activity determined using growth promoting assay in SG137 strain of Pseudomonas aeruginosa under iron limited conditions; summary of the method: as §1
[6] = system: Pseudomonas aeruginosa; test: Siderophore activity determined using growth promoting assay in ATCC 9027 strain of Pseudomonas aeruginosa under iron limited conditions; summary of the method: as §1
[7] = system: Pseudomonas aeruginosa; test: as §2; summary of the method: as §1
[8] = system: Escherichia coli; test: Influence of siderophore receptor on antibacterial activity in Escherichia coli (1875) using agar diffusion assay
Summary of the method: (§3)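 Agar diffusion in Nutrient Agar with E. coli K-12 mutants altered in catecholate siderophore receptors Cir, Fiu and FepA. 50 µL of a 0.2 mM compound solution filled into 9 mm agar wells, with clavulanic acid 10 µg/mL added to block the penicillinase selection marker. Inhibition zone diameters (mm) read after overnight incubation at 37 °C.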

[9] = system: Escherichia coli; test: Influence of siderophore receptor on antibacterial activity in Escherichia coli (H873) using agar diffusion assay; summary of the method: as §3
[10] = system: Escherichia coli; test: Influence of siderophore receptor on antibacterial activity in Escherichia coli (H1443) using agar diffusion assay; summary of the method: as §3
[11] = system: Escherichia coli; test: Influence of siderophore receptor on antibacterial activity in Escherichia coli (H1876) using agar diffusion assay; summary of the method: as §3
[12] = system: Escherichia coli; test: Influence of siderophore receptor on antibacterial activity in Escherichia coli (H1877) using agar diffusion assay; summary of the method: as §3
[13] = system: Escherichia coli; test: In vitro antibacterial activity against ATCC 25922 strain of Escherichia coli
Summary of the method: (§4)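 MIC by microbroth dilution in Mueller-Hinton broth following NCCLS guidelines.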

[14] = system: Klebsiella pneumoniae; test: In vitro antibacterial activity against ATCC 100331 strain of Klebsiella pneumoniae; summary of the method: as §4
[15] = system: Pseudomonas aeruginosa; test: In vitro antibacterial activity against SG 137 strain of Pseudomonas aeruginosa; summary of the method: as §4
[16] = system: Serratia marcescens; test: In vitro antibacterial activity against SG 621 strain of Serratia marcescens; summary of the method: as §4
[17] = system: Staphylococcus aureus; test: In vitro antibacterial activity against SG 511 strain of Staphylococcus aureus; summary of the method: as §4
[18] = system: Stenotrophomonas maltophilia; test: In vitro antibacterial activity against GN 12873 strain of Stenotrophomonas maltophilia; summary of the method: as §4
[19] = system: Pseudomonas aeruginosa; test: In vitro antibacterial activity against ATCC 27853 strain of Pseudomonas aeruginosa; summary of the method: as §4

`CC(=O)Oc1cccc(C(=O)NCCCCN(Cc2ccccc2C(=O)O)C(=O)c2cccc(OC(C)=O)c2OC(C)=O)c1OC(C)=O` was tested, and the Activity [1] was 27, the Activity [2] was 22 and the Activity [3] was 15. It also gave an Activity [4] of 23 and an Activity [5] of 21.

`COC(=O)Oc1cccc2c(=O)n(-c3cc(C(=O)O)cc(-n4c(=O)oc5c(OC(=O)OC)cccc5c4=O)c3)c(=O)oc12` showed an Activity [1] of 20, an Activity [2] of 15 and an Activity [6] of 20. It also gave an Activity [4] of 18 and an Activity [5] of 25.

In the case of `CC(=O)Oc1cccc(C(=O)NCCCCN(Cc2ccc(OCC(=O)O)cc2)C(=O)c2cccc(OC(C)=O)c2OC(C)=O)c1OC(C)=O`, the Activity [1] is reported as 27, the Activity [2] is reported as 22 and the Activity [6] is reported as 25. The Activity [3] was 12, the Activity [4] was 23 and the Activity [5] was 19.

`CC(=O)Oc1cccc(C(=O)N(C)CCCN(CC(=O)O)C(=O)c2cccc(OC(C)=O)c2OC(C)=O)c1OC(C)=O` showed an Activity [1] of 20, an Activity [2] of 19 and an Activity [6] of 18. The Activity [3] was 22, the Activity [4] was 23 and the Activity [5] was 15.

`COC(=O)Oc1cc(Br)cc(C(=O)N(C)CCCN(CC(=O)O)C(=O)c2cc(Br)cc(OC(=O)OC)c2OC(=O)OC)c1OC(=O)OC` was tested, and the Activity [1] was 32, the Activity [2] was 22 and the Activity [6] was 20. It also gave an Activity [3] of 27, an Activity [4] of 27 and an Activity [5] of 25.

Work on `CC(=O)Oc1cccc(C(=O)N(C)CCCN(Cc2ccccc2C(=O)O)C(=O)c2cccc(OC(C)=O)c2OC(C)=O)c1OC(C)=O` yielded an Activity [1] of 21, an Activity [2] of 20 and an Activity [3] of 17. The Activity [4] was 18 and the Activity [5] was 19.

With `COC(=O)Oc1cccc2c(=O)n(CCC(=O)Nc3cc(NC(=O)CCn4c(=O)oc5c(OC(=O)OC)cccc5c4=O)cc(C(=O)O)c3)c(=O)oc12` the Activity [1] was 20, the Activity [2] was 18 and the Activity [6] was 20. For the same compound, the Activity [4] was 20 and the Activity [5] was 23.

Work on `CC(=O)Oc1cccc(C(=O)NCCCCN(Cc2ccccc2OCC(=O)O)C(=O)c2cccc(OC(C)=O)c2OC(C)=O)c1OC(C)=O` yielded an Activity [1] of 26, an Activity [2] of 18 and an Activity [6] of 26. It also gave an Activity [3] of 25 and an Activity [4] of 27.

`COC(=O)Oc1cc(Cl)c(Cl)c(C(=O)N(C)CCCN(CC(=O)O)C(=O)c2c(Cl)c(Cl)cc(OC(=O)OC)c2OC(=O)OC)c1OC(=O)OC` was tested, and the Activity [1] was 30, the Activity [2] was 25 and the Activity [6] was 25. It also gave an Activity [3] of 25, an Activity [4] of 30 and an Activity [5] of 30.

Work on `CC(=O)Oc1cccc(C(=O)NCCCCN(CC(=O)O)C(=O)c2cccc(OC(C)=O)c2OC(C)=O)c1OC(C)=O` yielded an Activity [1] of 28, an Activity [2] of 20 and an Activity [6] of 20. For the same compound, the Activity [3] was 25, the Activity [7] was 25 and the Activity [5] was 26.

`COC(=O)Oc1cccc(C(=O)N(C)CCCN(CC(=O)O)C(=O)c2cccc(OC(=O)OC)c2OC(=O)OC)c1OC(=O)OC` showed an Activity [1] of 20, an Activity [2] of 15 and an Activity [6] of 13. The Activity [3] was 25, the Activity [4] was 18 and the Activity [5] was 9.

`COC(=O)Oc1cccc(C(=O)N(CCCCn2c(=O)oc3c(OC(=O)OC)cccc3c2=O)CC(=O)O)c1OC(=O)OC` was tested, and the Activity [1] was 30, the Activity [2] was 18 and the Activity [3] was 23. The Activity [4] was 24 and the Activity [5] was 27.

In the case of `CC(=O)N(O)CCCCCNC(=O)CCC(=O)N(O)CCCCCNC(=O)CCC(=O)N(O)CCCCCN` [DEFEROXAMINE], the Activity [1] is reported as 38, the Activity [2] is reported as 35 and the Activity [6] is reported as 35. For the same compound, the Activity [3] was 36, the Activity [4] was 30 and the Activity [5] was 30.

For `COC(=O)Oc1cccc(C(=O)N(CCCn2c(=O)oc3c(OC(=O)OC)cccc3c2=O)C(C)C(=O)NC(C(=O)NC2C(=O)N3C2SC(C)(C)C3C(=O)O)c2ccccc2)c1OC(=O)OC` (centres undefined), the Zone of inhibition [8] was 22 mm, the Zone of inhibition [9] was 25 mm and the Zone of inhibition [10] was 24.5 mm. For the same compound, the Zone of inhibition [11] was 11.5 mm, the Zone of inhibition [12] was 22.5 mm and the MIC [13] was 0.4 µg/mL (≈ 0.421 µM). For the same compound, the MIC [14] was under 0.05 µg/mL, the MIC [15] was 0.1 µg/mL (≈ 0.105 µM) and the MIC [16] was 0.2 µg/mL (≈ 0.211 µM). For the same compound, the MIC [17] was 1.56 µg/mL (≈ 1.64 µM), the MIC [18] was 0.4 µg/mL (≈ 0.421 µM) and the MIC [19] was 3.12 µg/mL (≈ 3.28 µM).

Compound `COC(=O)Oc1cccc(C(=O)N(CCCn2c(=O)oc3c(OC(=O)OC)cccc3c2=O)C(C)C(=O)O)c1OC(=O)OC` (centres undefined) has an Activity [1] of 22, an Activity [2] of 15 and an Activity [3] of 22. For the same compound, the Activity [4] was 25 and the Activity [5] was 19.

With `COC(=O)Oc1cccc(C(=O)N(CCCn2c(=O)oc3c(OC(=O)OC)cccc3c2=O)C(C)CCC(=O)O)c1OC(=O)OC` (centres undefined) the Activity [1] was 15, the Activity [2] was 13 and the Activity [3] was 14. For the same compound, the Activity [4] was 20 and the Activity [5] was 15.

In the case of `COC(=O)Oc1cc(Cl)cc(C(=O)N(C)CCCN(CC(=O)O)C(=O)c2cc(Cl)cc(OC(=O)OC)c2OC(=O)OC)c1OC(=O)OC`, the Activity [1] is reported as 30, the Activity [2] is reported as 25 and the Activity [6] is reported as 24. It also gave an Activity [3] of 25, an Activity [4] of 25 and an Activity [5] of 26.

Work on `CC(=O)Oc1cccc(C(=O)NCCCCN(Cc2ccc(OCC(=O)NC(C(=O)NC3C(=O)N4C3SC(C)(C)C4C(=O)O)c3ccccc3)cc2)C(=O)c2cccc(OC(C)=O)c2OC(C)=O)c1OC(C)=O` (centres undefined) yielded an MIC [13] of 0.78 µg/mL (≈ 0.762 µM), an MIC [14] of under 0.05 µg/mL and an MIC [15] of 0.2 µg/mL (≈ 0.195 µM). The MIC [16] was 6.25 µg/mL (≈ 6.1 µM), the MIC [17] was 1.56 µg/mL (≈ 1.52 µM) and the MIC [18] was 0.2 µg/mL (≈ 0.195 µM). For the same compound, the MIC [19] was 6.25 µg/mL (≈ 6.1 µM).

In the case of `COC(=O)Oc1cccc2c(=O)n(CC(=O)Nc3cc(NC(=O)Cn4c(=O)oc5c(OC(=O)OC)cccc5c4=O)cc(C(=O)O)c3)c(=O)oc12`, the Activity [1] is reported as 15, the Activity [2] is reported as 15 and the Activity [6] is reported as 20. The Activity [4] was 20 and the Activity [5] was 20.

For `CC(=O)Oc1ccc(C(=O)NCCCCN(CC(=O)O)C(=O)c2ccc(OC(C)=O)c(OC(C)=O)c2)cc1OC(C)=O`, the Activity [1] was 21, the Activity [2] was 25 and the Activity [6] was 19. It also gave an Activity [3] of 20, an Activity [4] of 14 and an Activity [5] of 10.

`CC(=O)Oc1cccc(C(=O)Nc2cc(NC(=O)c3cccc(OC(C)=O)c3OC(C)=O)cc(C(=O)O)c2)c1OC(C)=O` gave an Activity [1] of 27, an Activity [2] of 0 and an Activity [6] of 10. For the same compound, the Activity [4] was 17 and the Activity [5] was 20.

Compound `CC(=O)Oc1cccc(C(=O)NCCCCCN(CC(=O)O)C(=O)c2cccc(OC(C)=O)c2OC(C)=O)c1OC(C)=O` has an Activity [1] of 27, an Activity [2] of 30 and an Activity [6] of 20. The Activity [3] was 25, the Activity [4] was 30 and the Activity [5] was 28.

— ChEMBL document CHEMBL1135500, “Highly antibacterial active aminoacyl penicillin conjugates with acylated bis-catecholate siderophores based on secondary diamino acids and related compounds” (2002)
